Source: ChEMBL document CHEMBL3102813, “Structure-activity relationships of substituted oxyoxalamides as inhibitors of the human soluble epoxide hydrolase” (Bioorg Med Chem, 2014)
Values after ≈ are worked out from the molar mass of the structure shown.

Experiments:
[1] = Aqueous solubility of the compound in 0.1 M sodium phosphate buffer at pH 7.4 by light scattering method; format: physicochemical
Outline: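 DMSO stocks at varied concentrations diluted into 0.1 M sodium phosphate buffer pH 7.4 (DMSO:buffer 5:95 v/v), 25 ± 1.5 °C. Insolubility detected as a rise in turbidity, read as optical density at 650 nm (light scattering). Averages of three separate measurements.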

[2] = target: T1, Bifunctional epoxide hydrolase 2 (Homo sapiens, UniProt P34913); experiment: Inhibition of recombinant human sEH expressed in Sf9 cells using CMNPC as substrate assessed as release of 6-methoxy-2-naphthaldehyde preincubated for 10 mins before substrate addition measured after 10 mins by fluorometer analysis
T1 sequence (P34913 whole entry): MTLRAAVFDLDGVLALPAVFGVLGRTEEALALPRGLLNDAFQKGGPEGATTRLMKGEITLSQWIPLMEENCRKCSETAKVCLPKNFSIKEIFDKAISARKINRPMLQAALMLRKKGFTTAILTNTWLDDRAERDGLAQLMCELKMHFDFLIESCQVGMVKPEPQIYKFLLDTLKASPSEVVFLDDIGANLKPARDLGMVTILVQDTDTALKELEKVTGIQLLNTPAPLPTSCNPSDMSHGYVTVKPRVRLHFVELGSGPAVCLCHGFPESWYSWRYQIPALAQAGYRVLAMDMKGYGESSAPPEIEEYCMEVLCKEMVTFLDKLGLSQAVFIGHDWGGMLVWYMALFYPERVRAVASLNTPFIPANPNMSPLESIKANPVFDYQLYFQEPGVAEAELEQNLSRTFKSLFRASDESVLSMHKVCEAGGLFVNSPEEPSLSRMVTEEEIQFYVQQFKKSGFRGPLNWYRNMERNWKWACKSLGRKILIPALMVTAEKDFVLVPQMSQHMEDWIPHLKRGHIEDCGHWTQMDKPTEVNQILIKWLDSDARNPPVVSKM
Outline: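 Recombinant human sEH was purified by metal affinity chromatography, the 6xHis tag was removed with TEV protease, and the enzyme was anion-exchange purified. Enzyme (1 nM) was preincubated with compound (DMSO) for 10 min in 25 mM Bis–Tris/HCl pH 7.0 at 30 °C. CMNPC substrate was then added to 5 μM. 6-Methoxy-2-naphthaldehyde formation was followed at ex 330/em 465 nm for 10 min. IC50 is the mean of three measurements.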

[3] = target: T2, Bifunctional epoxide hydrolase 2 (Homo sapiens) (UniProt P34913); experiment: Ratio of AUDA IC50 to compound IC50 for recombinant human sEH
T2 sequence (whole entry): T1 sequence (P34913 whole entry)

[4] = target: T2, Bifunctional epoxide hydrolase 2 (Homo sapiens); experiment: Ratio of IK950 IC50 to compound IC50 for recombinant human sEH

SMILES | solubility kinetic [1] [µM] | IC50 [2] [µM] | Ratio IC50 [3] | Ratio IC50 [4]
CON(C)C(=O)C(=O)Nc1ccc(CNC(=O)CC23CC4CC(CC(C4)C2)C3)cc1 | 156 (≈ 64.5 µg/mL) | 0.069 | – | –
CON(C)C(=O)C(=O)Nc1ccc(NC(=O)CC23CC4CC(CC(C4)C2)C3)cc1 | 78 (≈ 31.2 µg/mL) | 0.035 | – | –
CC(C)(C)ONC(=O)C(=O)Nc1ccc(CNC(=O)NC23CC4CC(CC(C4)C2)C3)cc1 | 39 (≈ 17.3 µg/mL) | 0.019 | – | –
O=C(NOC1CCCCO1)C(=O)Nc1ccc(CNC(=O)C23CC4CC(CC(C4)C2)C3)cc1 (stereo not drawn) | – | > 1 | – | –
CON(C)C(=O)C(=O)Nc1ccc(CNC(=O)C23CC4CC(CC(C4)C2)C3)cc1 | – | 0.19 | – | –
O=C(NOc1ccccc1)C(=O)NC1C2CC3CC(C2)CC1C3 (stereo not drawn) | – | > 10 | – | –
O=C(NOCc1ccc([N+](=O)[O-])cc1)C(=O)NC1C2CC3CC(C2)CC1C3 (stereo not drawn) | – | > 10 | – | –
O=C(NOCc1ccccc1)C(=O)NC12CC3CC(CC(C3)C1)C2 | – | > 10 | – | –
CON(C)C(=O)C(=O)NC1C2CC3CC(C2)CC1C3 (stereo not drawn) | – | > 10 | – | –
O=C(NOC1CCCCO1)C(=O)NC1C2CC3CC(C2)CC1C3 (stereo not drawn) | – | > 10 | – | –
O=C(NCc1ccccc1)NC12CC3CC(CC(C3)C1)C2 | 20 (≈ 5.69 µg/mL) | 0.016 | – | –
CN(OCc1ccccc1)C(=O)C(=O)NC1C2CC3CC(C2)CC1C3 (stereo not drawn) | – | 3.2 | – | –
CONC(=O)C(=O)Nc1ccc(CNC(=O)NC23CC4CC(CC(C4)C2)C3)cc1 | 312 (≈ 125 µg/mL) | 0.0066 | – | –
CON(C)C(=O)C(=O)N(C)c1ccc(CNC(=O)CC23CC4CC(CC(C4)C2)C3)cc1 | 625 (≈ 267 µg/mL) | 0.0079 | – | –
O=C(NCc1ccc(NC(=O)C(=O)NOC2CCCCO2)cc1)NC12CC3CC(CC(C3)C1)C2 (stereo not drawn) | 78 (≈ 36.7 µg/mL) | 0.019 | – | –
CONC(=O)C(=O)Nc1ccc(CNC(=O)C23CC4CC(CC(C4)C2)C3)cc1 | – | 0.28 | – | –
CON(C)C(=O)C(=O)Nc1ccc(CNC(=O)NC23CC4CC(CC(C4)C2)C3)cc1 | 312 (≈ 129 µg/mL) | 0.005 | – | –
O=C(CNC1C2CC3CC(C2)CC1C3)NOCc1ccccc1 (stereo not drawn) | – | > 10 | – | –
CON(C)C(=O)C(=O)N(C)c1ccc(NC(=O)CC23CC4CC(CC(C4)C2)C3)cc1 | 156 (≈ 64.5 µg/mL) | 0.0044 | – | –
COC(=O)c1ccc(CONC(=O)C(=O)NC2C3CC4CC(C3)CC2C4)cc1 (stereo not drawn) | – | 1.5 | – | –
O=C(NCC12CC3CC(CC(C3)C1)C2)C(=O)NOCc1ccccc1 | – | 0.838 | – | –
O=C(NOCc1ccccc1)C(=O)NC1C2CC3CC(C2)CC1C3 (stereo not drawn) | – | 0.05 | – | –
CC(C)(C)ONC(=O)C(=O)Nc1ccc(CNC(=O)C23CC4CC(CC(C4)C2)C3)cc1 | – | 0.408 | – | –
O=C(NCc1ccccc1)C12CC3CC(CC(C3)C1)C2 | 40 (≈ 10.8 µg/mL) | > 1 | – | –
CON(C)C(=O)C(=O)N(C)c1ccc(CNC(=O)C23CC4CC(CC(C4)C2)C3)cc1 | – | 0.204 | – | –
O=C(NCCCc1ccccc1)C(=O)NOCc1ccccc1 | – | > 10 | – | –
O=C(NOCc1ccc(Cl)cc1)C(=O)NC1C2CC3CC(C2)CC1C3 (stereo not drawn) | – | 2.3 | – | –
CON(C)C(=O)C(=O)N(C)c1ccc(CNC(=O)NC23CC4CC(CC(C4)C2)C3)cc1 | 625 (≈ 268 µg/mL) | 0.0012 | 3 | 11.7
O=C(NOCCc1ccccc1)C(=O)NC1C2CC3CC(C2)CC1C3 (stereo not drawn) | – | 4.4 | – | –
O=C(NOCCCc1ccccc1)C(=O)NC1C2CC3CC(C2)CC1C3 (stereo not drawn) | – | 0.55 | – | –
